Here are results for 14 compounds from PubChem BioAssay.

Active and inactive are the calls of the source. Rule as the data show it, unless noted: active = inhibition above about 30%; inactive = the rest.

Experiment [1] is described as follows: Her2 expression decrease, cell viability multiplex – SKBR3 breast tumor cells, AlphaScreen, ATP viability, primary screen (AID 461;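 active = Her2 level under about 52% in both replicate screens, with viability over 70% of control, limit read from the data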;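 as to Her2 level: lower value means less Her2 protein in the cells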;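 as to viability: percent of carrier control wells set as 100% viability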). The settings on record: SKBR3 Her2 protein level, 18-24 h, measured here: SKBR3 viability, ATP luminescence, at 10 µM.
For experiment [2], the target named is Receptor tyrosine-protein kinase erbB-2 (Homo sapiens) (UniProt P04626). The experiment is described as above. The settings on record: 18-24 h, at 10 µM, stronger effect = lower value.
Experiment [3] in a line: reduced viability of SK-BR-3 breast cancer cells – cell-based, 24 h, human, pilot screen (AID 572;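 active = viability at or below 10% of carrier control in both of two separate runs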;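 also: compound exposure lasted between 18 and 24 h rather than exactly 24 h; 100% = carrier-treated control wells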). The note with it: SK-BR-3 viability, CellTiter-Glo luminescence, at 10 µM, stronger effect = lower value. For orientation: Cellular ATP, detected with luciferase, serves as a proxy for viable cell number.
The nature of experiment [4]: HUVEC growth inhibition – cell-based, human, primary screen (AID 575;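 active = viability at or below 30% in both replicate assays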;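 also: 100% = median of untreated cell wells with 0.1% DMSO on each plate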). The settings on record: HUVEC proliferation, CellTiter-Glo luminescence, 72 h; at 10 µM; stronger effect = lower value. In a few lines: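 System: primary human umbilical vein endothelial cells; Quantity: 1250 endothelial cells in each well; Buffer or medium: supplemented EBM, 2% fetal bovine serum; Doses: one dose, 10 µM final, 0.1% DMSO; Incubation: 72 h compound incubation; Technique: ATP-based CellTiter-Glo luminescent read; Evaluation: percent of median DMSO-control luminescence; Controls: vehicle and MePR control wells.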

Experiment [5] in a line: H69AR cell proliferation blockers – human, duplicate replicates, primary screen (AID 580;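 active = viability at or under a set limit in both replicates, limit being median viability minus 3 SD, cut at about 48% in these data, passing the limit was not always enough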;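 also: 100% = mean luminescence of untreated wells and 0% = no signal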). The settings on record: H69AR lung tumor cells viability, ATP luminescence, 72 h; at 10 µM; stronger effect = lower value.
Experiment [6] is described as follows: MRP1 drug-resistance reversers in H69AR cells – cell-based, doxorubicin co-treatment, pilot screen (AID 601;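 active = viability loss from added drug above about 55%, and viability with drug at most 40%, in both replicates, limit read from the data, passing the limit was not always enough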). The settings on record: CellTiter-Glo, 72 h, at 10 µM; for differential viability (reversal): stronger effect = higher value.
Experiment [7] can be described thus: yeast transport mutant growth inhibition pilot in 384-well plates, post-Golgi transport modulator project (AID 636; in the data active = inhibition above about 31%). The note with it: absorbance 615 nm, about 18 h, stronger effect = higher value.
Experiment [8] in a line: growth suppression of yeast trafficking mutant, preliminary HTS, modulators of trafficking downstream of Golgi apparatus project, 1536-format plate, OD 615 nm (AID 637). The settings on record: yeast transport mutant growth, absorbance 615 nm, 18 h; stronger effect = higher value.
[9] abbreviates: H69AR cells + 2 uM doxorubicin, measured here: viability with 2 uM doxorubicin, stronger effect = lower value.
Setting [10] is: H69AR cells, compound alone cytotoxicity.

Sequence of Receptor tyrosine-protein kinase erbB-2 (Homo sapiens) (P04626 whole entry, looked up): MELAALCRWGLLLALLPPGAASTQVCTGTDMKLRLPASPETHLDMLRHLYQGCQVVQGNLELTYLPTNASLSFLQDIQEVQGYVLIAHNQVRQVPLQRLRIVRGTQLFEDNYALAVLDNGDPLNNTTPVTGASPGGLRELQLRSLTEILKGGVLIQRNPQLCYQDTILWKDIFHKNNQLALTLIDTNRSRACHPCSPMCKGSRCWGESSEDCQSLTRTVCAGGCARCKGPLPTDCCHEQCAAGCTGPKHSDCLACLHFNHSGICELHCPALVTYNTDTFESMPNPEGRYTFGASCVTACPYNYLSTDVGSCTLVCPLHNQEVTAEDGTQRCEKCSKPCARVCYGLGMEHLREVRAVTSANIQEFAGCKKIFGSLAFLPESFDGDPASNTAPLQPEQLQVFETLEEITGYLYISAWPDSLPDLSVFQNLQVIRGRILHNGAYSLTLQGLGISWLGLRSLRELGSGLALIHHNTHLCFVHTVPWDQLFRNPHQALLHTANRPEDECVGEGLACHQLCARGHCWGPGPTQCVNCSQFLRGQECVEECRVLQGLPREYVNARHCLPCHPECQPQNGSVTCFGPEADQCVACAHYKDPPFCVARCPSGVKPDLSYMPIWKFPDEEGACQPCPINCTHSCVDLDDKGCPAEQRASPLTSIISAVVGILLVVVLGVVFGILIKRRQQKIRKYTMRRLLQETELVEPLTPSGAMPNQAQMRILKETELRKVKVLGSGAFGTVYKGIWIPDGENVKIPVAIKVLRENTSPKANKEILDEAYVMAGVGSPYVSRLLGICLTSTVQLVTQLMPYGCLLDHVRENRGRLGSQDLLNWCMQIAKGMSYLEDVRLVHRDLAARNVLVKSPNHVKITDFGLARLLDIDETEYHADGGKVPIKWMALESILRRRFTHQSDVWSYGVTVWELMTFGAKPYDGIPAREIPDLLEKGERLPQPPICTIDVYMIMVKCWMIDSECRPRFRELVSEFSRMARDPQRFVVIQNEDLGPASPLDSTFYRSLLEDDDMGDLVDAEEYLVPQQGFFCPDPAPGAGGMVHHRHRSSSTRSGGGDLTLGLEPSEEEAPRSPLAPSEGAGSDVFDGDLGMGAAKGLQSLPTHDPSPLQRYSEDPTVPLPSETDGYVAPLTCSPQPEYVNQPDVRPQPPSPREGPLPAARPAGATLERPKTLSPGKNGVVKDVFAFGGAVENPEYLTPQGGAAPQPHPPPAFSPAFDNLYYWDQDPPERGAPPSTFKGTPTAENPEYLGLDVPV

One may read the viability as a read-out of living cells in per cent, often relative to untreated cells. By inhibition is commonly meant the drop in the measured response relative to a control, in per cent. As for `COC(=O)CC1SC(=O)NC1=O` (stereo not given), the viability in experiment [1] is 110%; in experiment [3], 110% (inactive); in experiment [4], 102% (inactive); in experiment [5], 105% (inactive); in experiment [6] (setting [9]), 94.6%; in experiment [6] (setting [10]) it was 105%. The Her2 level in experiment [2] was 120% (inactive). In addition, the differential viability (reversal) in experiment [6] (H69AR cells + 2 uM doxorubicin) was 10.4% (inactive). Moreover, the inhibition in experiment [7] is 1.05% (inactive); in experiment [8], -7.21% (inactive).

`Cc1ccc(C(C)C)c(OCCn2c(=O)oc3ccccc32)c1`: the viability in experiment [1] is 89%; in experiment [3] it was 89% (inactive); in experiment [4], 87.9% (inactive); in experiment [5] it was 95.8% (inactive); in experiment [6] (setting [9]), 82.3%; in experiment [6] (setting [10]), 95.8%. For the same compound, the Her2 level in experiment [2] was 133% (inactive). Moreover, the differential viability (reversal) in experiment [6] (H69AR cells + 2 uM doxorubicin) was 13.5% (inactive). For the same compound, the inhibition is 0.79% (inactive) in experiment [7] and -3.83% (inactive) in experiment [8].

Consider `COc1cc2c(cc1OC)-c1cc(OCc3cccnc3)nc(=O)n1CC2`, for which the viability in experiment [1] was 92%; in experiment [3], 92% (inactive); in experiment [4], 99.7% (inactive); in experiment [5], 92.9% (inactive); in experiment [6] (setting [9]), 90.8%; in experiment [6] (setting [10]) it was 92.9%. Besides, the Her2 level in experiment [2] was 106% (inactive). For the same compound, the differential viability (reversal) in experiment [6] (H69AR cells + 2 uM doxorubicin) is 2.05% (inactive). Also, the inhibition is -3.73% (inactive) in experiment [7] and 9.19% (inactive) in experiment [8].

Turning to `CC(=O)Nc1ccc(Oc2cc(C#N)c(C#N)cc2N2CCCCCC2)cc1`, the viability in experiment [1] was 108%; in experiment [3] it was 108% (inactive); in experiment [4] it was 73.5% (inactive); in experiment [5] it was 89.6% (inactive); in experiment [6] (setting [9]) it was 67.8%; in experiment [6] (setting [10]) it was 89.6%. For the same compound, the Her2 level in experiment [2] was 76% (inactive). The differential viability (reversal) in experiment [6] (H69AR cells + 2 uM doxorubicin) was 21.8% (inactive). The figures for the inhibition in experiment [7] and in experiment [8] were -3.03% (inactive) and 0.95% (inactive), respectively.

With `CN(C)c1nc(Oc2ccc(=O)n(C)n2)nc(N2CCOCC2)n1`, the viability in experiment [1] is 94%; in experiment [3], 94% (inactive); in experiment [4] it was 95.7% (inactive); in experiment [5] it was 92.9% (inactive); in experiment [6] (setting [9]) it was 91.2%; in experiment [6] (setting [10]), 92.9%. The Her2 level in experiment [2] was 98.5% (inactive). In experiment [6] (H69AR cells + 2 uM doxorubicin), the differential viability (reversal) is 1.74% (inactive). The values for the inhibition in experiment [7] and in experiment [8] were -4.93% (inactive) and 1.64% (inactive), respectively.

`COc1ccc(CN(CC(=O)NCC2CCCO2)C(=O)CNS(=O)(=O)c2ccc(C)cc2)cc1` (stereo not given): the viability in experiment [1] was 107%; in experiment [3] it was 107% (inactive); in experiment [4], 96.3% (inactive); in experiment [5], 97.2% (inactive); in experiment [6] (setting [9]), 95%; in experiment [6] (setting [10]), 97.2%. Further, the Her2 level in experiment [2] was 102% (inactive). Besides, the differential viability (reversal) in experiment [6] (H69AR cells + 2 uM doxorubicin) is 2.2% (inactive). For the same compound, the inhibition in experiment [7] is -0.53% (inactive); in experiment [8] it was -6.23% (inactive).

Consider `CCCCOc1ccc(-c2nnn(CC(=O)NCc3ccco3)n2)cc1`, for which the viability in experiment [1] is 82.5%; in experiment [3], 82.5% (inactive); in experiment [4], 57.3% (inactive); in experiment [5], 23.9% (active); in experiment [6] (setting [9]), 54.3%; in experiment [6] (setting [10]) it was 23.9%. In addition, the Her2 level in experiment [2] is 81% (inactive). Further, the differential viability (reversal) in experiment [6] (H69AR cells + 2 uM doxorubicin) is -30.3% (inactive). The inhibition in experiment [7] was -1.18% (inactive); in experiment [8] it was 4.1% (inactive).

With `COc1ccc(-n2c(SCC(=O)Nc3ccc(C(=O)O)cc3)nnc2-c2cccs2)cc1`, the viability was 112% in experiment [1]; 112% (inactive) in experiment [3]; 99.4% (inactive) in experiment [4]; 109% (inactive) in experiment [5]; 93.4% in experiment [6] (setting [9]); 109% in experiment [6] (setting [10]). In addition, the Her2 level in experiment [2] was 94% (inactive). Moreover, the differential viability (reversal) in experiment [6] (H69AR cells + 2 uM doxorubicin) was 15.2% (inactive). The inhibition is -1.97% (inactive) in experiment [7] and -4.36% (inactive) in experiment [8].

`CCc1nnc(NC(=O)CN2CCN(c3ccccc3OC)CC2)s1`: the viability in experiment [1] was 99.5%; in experiment [3], 99.5% (inactive); in experiment [4], 64.9% (inactive); in experiment [5] it was 50.7% (inactive); in experiment [6] (setting [9]), 25.2%; in experiment [6] (setting [10]), 50.7%. In addition, in experiment [2], the Her2 level was 89% (inactive). In addition, the differential viability (reversal) in experiment [6] (H69AR cells + 2 uM doxorubicin) was 25.5% (inactive). For the same compound, the inhibition is -0.39% (inactive) in experiment [7] and -5.56% (inactive) in experiment [8].

Consider `CCN1CCN(CCCNC(=O)C2c3ccccc3C(=O)N(C)C2c2ccc(OC)cc2)CC1` (stereo not given), for which the viability is 102% in experiment [1]; 102% (inactive) in experiment [3]; 95.9% (inactive) in experiment [4]; 110% (inactive) in experiment [5]; 93.2% in experiment [6] (setting [9]); 110% in experiment [6] (setting [10]). For the same compound, in experiment [2], the Her2 level was 99% (inactive). In addition, the differential viability (reversal) in experiment [6] (H69AR cells + 2 uM doxorubicin) is 16.8% (inactive). Besides, the inhibition is -1.64% (inactive) in experiment [7] and -0.79% (inactive) in experiment [8].

Take `Cc1cc(C)nc(N2CCCC(C(=O)Nc3ccc4c(c3)OCO4)C2)n1` (stereo not given): the viability in experiment [1] was 93%; in experiment [3] it was 93% (inactive); in experiment [4] it was 96.9% (inactive); in experiment [5] it was 98.5% (inactive); in experiment [6] (setting [9]), 89.6%; in experiment [6] (setting [10]), 98.5%. Besides, the Her2 level in experiment [2] is 104% (inactive). The differential viability (reversal) in experiment [6] (H69AR cells + 2 uM doxorubicin) was 8.88% (inactive). The inhibition in experiment [7] was -5.54% (inactive); in experiment [8], -12.3% (inactive).

On to `COc1cc(CC(=O)NCc2ccc3c(c2)OCO3)cc(OC)c1OC`, for which the viability in experiment [1] is 99%; in experiment [3], 99% (inactive); in experiment [4], 85.9% (inactive); in experiment [5], 95.8% (inactive); in experiment [6] (setting [9]), 86.2%; in experiment [6] (setting [10]), 95.8%. The Her2 level in experiment [2] was 78.5% (inactive). Further, the differential viability (reversal) in experiment [6] (H69AR cells + 2 uM doxorubicin) was 9.63% (inactive). Also, the inhibition in experiment [7] is -1.84% (inactive); in experiment [8] it was 3.45% (inactive).

As for `Cc1ccc(S(=O)(=O)N2CCC(C(=O)N3CCC[C@H]3C(=O)NCc3ccccc3)CC2)cc1`, the viability in experiment [1] is 117%; in experiment [3], 117% (inactive); in experiment [4] it was 101% (inactive); in experiment [5] it was 90.8% (inactive); in experiment [6] (setting [9]), 96.2%; in experiment [6] (setting [10]), 90.8%. Also, the Her2 level in experiment [2] is 103% (inactive). The differential viability (reversal) in experiment [6] (H69AR cells + 2 uM doxorubicin) is -5.42% (inactive). Further, the inhibition in experiment [7] is -4.81% (inactive); in experiment [8], -0.66% (inactive).

`CC12CN3CC(C)(CN(C1)C3c1cc(Br)ccc1O)C2=O` (stereo not given): the viability was 95.5% in experiment [1]; 95.5% (inactive) in experiment [3]; 87% (inactive) in experiment [4]; 100% (inactive) in experiment [5]; 98.9% in experiment [6] (setting [9]); 100% in experiment [6] (setting [10]). For the same compound, in experiment [2], the Her2 level is 124% (inactive). Also, in experiment [6] (H69AR cells + 2 uM doxorubicin), the differential viability (reversal) is 1.15% (inactive). In addition, the inhibition in experiment [7] was -0.65% (inactive); in experiment [8] it was -3.83% (inactive).
